Screening results deposited in PubChem BioAssay by The Scripps Research Institute Molecular Screening Center.
OX1R antag-1: human HCRTR1 antagonism; inhibition, % at 5 µM; 0.43% of 330,000 active; CHO/OX1R cells, Fluo-8 calcium fluorescence, orexin A; O43613;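 active = inhibition above its plate's threshold, mean inhibition of all tested compounds on the plate plus 3 SD, cut at about 37% in these data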;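 also: 0% = orexin A challenge wells and 100% = SB-334867-A antagonist wells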
Target sequence (O43613 whole entry, looked up): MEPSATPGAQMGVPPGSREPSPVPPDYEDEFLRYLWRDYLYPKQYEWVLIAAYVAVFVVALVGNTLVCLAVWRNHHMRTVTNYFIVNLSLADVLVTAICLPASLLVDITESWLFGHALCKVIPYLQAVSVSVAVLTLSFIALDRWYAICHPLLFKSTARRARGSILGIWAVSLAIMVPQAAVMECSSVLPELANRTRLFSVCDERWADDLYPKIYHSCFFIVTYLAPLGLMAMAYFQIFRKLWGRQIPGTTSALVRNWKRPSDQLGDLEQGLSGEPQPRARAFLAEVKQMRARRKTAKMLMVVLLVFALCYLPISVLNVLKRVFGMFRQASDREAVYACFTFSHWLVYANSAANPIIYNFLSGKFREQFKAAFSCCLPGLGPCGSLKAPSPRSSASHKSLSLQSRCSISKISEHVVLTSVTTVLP
TAAR1 agonist: agonists of human TAAR1 | CHO RD-HGA16 TAAR1, Fluo-8 calcium fluorescence; vehicle wells 0%, saturating PEA agonist 100% | activation, % at 3 µM | 0.99% of 360,000 active | AID 624467;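 active = activation above the mean activation of all test compounds in the run plus 3 SD, cut at about 38% in these data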
Target sequence (Q96RJ0 whole entry, looked up): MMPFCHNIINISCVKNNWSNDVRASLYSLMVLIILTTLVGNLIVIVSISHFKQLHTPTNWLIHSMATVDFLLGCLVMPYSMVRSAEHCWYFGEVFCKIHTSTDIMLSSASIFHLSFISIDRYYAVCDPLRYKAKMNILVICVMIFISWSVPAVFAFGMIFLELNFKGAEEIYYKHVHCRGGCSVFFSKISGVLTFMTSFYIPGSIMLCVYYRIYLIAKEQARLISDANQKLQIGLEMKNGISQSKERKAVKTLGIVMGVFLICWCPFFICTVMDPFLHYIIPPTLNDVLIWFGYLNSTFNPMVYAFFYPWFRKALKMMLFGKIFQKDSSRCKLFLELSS
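Assay system – CHO-derived RD-HGA16 cells with stable Gα16 and human TAAR1 · Compound dosing – one-point dosing at 3 µM (nominal) · Incubation – 17-24 h seeding, 75 min 37 °C dye, 30 min RT · Measured by – kinetic Fluo-8 calcium fluorescence · Control set – DMSO vehicle as 0%, PEA at EC100 as 100% · Repeats – single well for each compound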
CHO parental Ca: signal in parental CHO cells, OX1R antagonist counter-screen; AID 463079; parental CHO-K1, ATP-induced calcium, Fluo-8 fluorescence; 0.63% of 330,000 active; inhibition, % at 5.6 µM;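 active = inhibition above that plate's mean sample inhibition plus 3 SD, cut at about 26% in these data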;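 also: 0% = ATP-challenged DMSO wells and 100% = DMSO wells without ATP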
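Measured by: calcium-sensitive Fluo-8 fluorescence / Test system: CHO parental line / Controls: ATP-challenged DMSO wells low, unchallenged DMSO wells high / Measure: % inhibition / Compound: single nominal dose of 5.6 µM per compound / Replicates: single well per compound, no replicates / Reagent: ATP as calcium-mobilizing challenge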
OX1R antag-2: OX1R (human) antagonism. OX1R-expressing cells, FRET antagonist read-out. inhibition, % at 6.6 µM. O43613. 1.8% of 330,000 active; in the data active = inhibition mostly above about 38%, no sharp cut-off; inactive = mostly below about 40%;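 also: 0% = agonist challenge alone and 100% = reference antagonist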
TAAR1 antag: human TAAR1 antagonism | Q96RJ0 | CHO RD-HGA16 TAAR1, Fluo-8 calcium fluorescence, antagonist | inhibition, % at 3 µM | 1.5% of 360,000 active | AID 624466;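 active = inhibition above a per-plate cutoff, the mean inhibition of test compounds on that plate plus 3 SD, cut at about 49% in these data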;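 also: 0% = DMSO plus EC80 beta-PEA response and 100% = DMSO alone without agonist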
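Test system – hTAAR1-expressing CHO RD-HGA16 cells, Gα16-coupled · Also added – β-PEA at EC80 concentration, post-compound challenge · Compound – 3 µM, single point · Incubation – dye loading 75 min at 37 °C, then 30 min room temperature · Measured by – Fluo-8 intracellular calcium dye fluorescence, real-time kinetic reads · Benchmarks – vehicle and agonist controls · Replicates – singlicate, one well per test compound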
GPR7 antag: human neuropeptides B/W receptor 1 antagonism; P48145; 1.1% of 290,000 active; GPR7-expressing cells, fluorescence antagonist assay; inhibition, % at 4.4 µM; in the data active = inhibition above about 16%, passing the limit was not always enough;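 also: cells stimulated with the agonist NPW; 0% = agonist with vehicle and 100% = vehicle without agonist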
TAAR1 ag confirm: confirmation of human TAAR1 agonists. shares compounds with TAAR1 agonist. CHO RD-HGA16 TAAR1, Fluo-8 calcium fluorescence; scaled: DMSO 0%, maximal phenethylamine 100%. activation, % at 3 µM. 82% of 2,400 active. AID 651783;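 active = activation above a cutoff set at the run's mean compound activation plus 3 SD, cut at about 39% in these data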
Ga16 nonsel ag: counter-screen for TAAR1 agonists: nonselective agonists in parental cells. shares compounds with TAAR1 agonist. CHO-Ga16 parental, Fluo-8 calcium fluorescence; normalized to maximal ATP response, DMSO zero. activation, % at 3 µM. 50% of 2,400 active. AID 651787;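 active = activation above the run cutoff, the mean activation over all tested wells plus 3 SD, cut at about 12% in these data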;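 also: 0% = DMSO wells and 100% = maximal ATP response on the peak over basal ratio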
TAAR1 desensitize: counter-screen for human TAAR1 agonists: agonists that desensitize TAAR1 | CHO RD-HGA16 hTAAR1, Fluo-8 calcium, beta-PEA response inhibition | shares compounds with TAAR1 agonist | AID 651951 | inhibition, % at 3 µM | 46% of 2,400 active;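 active = inhibition above the run cutoff, the mean inhibition of all test compounds plus 3 SD, cut at about 49% in these data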;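 also: beta-PEA stimulus applied at its EC80; loss of beta-PEA calcium signal after compound pretreatment read as receptor desensitization; 0% = DMSO with beta-PEA at EC80 and 100% = DMSO alone without agonist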
Ga16 antag count: nonselective Ga16 antagonist in TAAR1 agonist counter-screen; AID 651952; shares compounds with TAAR1 agonist; CHO-Ga16 ATP-induced calcium, Fluo-8 fluorescence; inhibition, % at 3 µM; 39% of 2,400 active;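 active = inhibition above the plate's mean compound inhibition plus 3 SD, computed per plate, cut at about 22% in these data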;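 also: 0% = EC80 ATP with DMSO and 100% = DMSO wells without ATP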
* = called active by the depositor; . = no result given. Hits are enriched below; roughly 4.6% of the tested compounds scored in any of these assays.

SMILES	OX1R antag-1	TAAR1 agonist	CHO parental Ca	OX1R antag-2	TAAR1 antag	GPR7 antag	TAAR1 ag confirm	Ga16 nonsel ag	TAAR1 desensitize	Ga16 antag count
O=[N+]([O-])c1ccc2c(c1)nc1n2CCCCC1	-4.1	0.7	5.2	14.7	12.6	-11.4	.	.	.	.
COc1ccc(S(=O)(=O)N2CCOC2CNC(=O)C(=O)NCCc2ccccc2OC)cc1C (stereo not drawn)	-9.7	13.5	-14.9	25.0	2.5	2.3	.	.	.	.
COC(=O)c1cc(C)sc1NC(=O)CCCC(=O)O	-17.0	-0.4	-12.3	10.0	5.9	17.6	.	.	.	.
COc1cc(F)ccc1Oc1cccc2c1S(=O)(=O)N(C1CC1)C[C@@H](COCc1ccccc1)O2	.	0.5	.	.	-3.1	.	.	.	.	.
COc1ccc(OC)c(/C=C2/Sc3ccccc3C2=O)c1	56.8*	73.6*	37.3*	15.2	61.4*	-2.6	22.7	28.6*	44.9	50.3*
Oc1c(Br)cc(Br)c2cccnc12	.	-1.7	.	.	12.7	.	.	.	.	.
Cc1ccc(CNC(=O)CCCn2c(=O)c3ccccc3n(CC(=O)NC3CCCC3)c2=O)cc1	-34.0	1.6	-2.8	5.2	5.7	-3.2	.	.	.	.
C(=NOCCc1ccccc1)c1cccnc1	.	.	.	.	.	.	.	0.2	.	6.2
Cc1cc(C)c2cc(C#N)c(NCCNC(=O)c3ccccn3)nc2c1	.	-2.8	.	.	-6.9	.	.	.	.	.
COc1ccc(/C=C/CN2CCC(C(=O)NC(c3ccc(F)cc3)c3ccc4ccccc4n3)CC2)cc1 (stereo not drawn)	.	47.2*	.	.	31.6	.	39.6*	22.7*	27.5	26.1*
CC(C)c1ccc(NC(=O)[C@@H](C)NC(=O)[C@@H]2Cc3ccccc3CN2)cc1	-29.7	77.6*	-27.8	11.6	-4.2	-0.9	31.1	12.4*	-9.3	4.4
O=C(O)C1CCCCC1C(=O)NCCc1cccc(Cl)c1 (stereo not drawn)	-3.2	89.8*	-2.6	14.3	68.4*	-4.4	87.9*	2.3	69.5*	-1.4
COc1ccc(N=Cc2sc(O)c3ccccc23)cc1	66.6*	83.6*	46.4*	25.8	63.8*	0.0	46.1*	71.6*	53.0*	68.7*
OC(CNCCc1ccc(C(F)(F)F)cc1)COc1cccc2ccccc12 (stereo not drawn)	1.8	59.6*	25.1	8.1	21.9	-2.7	59.9*	29.2*	64.3*	43.8*
COc1ccccc1CNS(=O)(=O)c1ccc(N2CCCC2)cc1Br	25.2	5.1	-12.5	20.6	-8.4	.	.	.	.	.
CCN(CC)c1ccc2c(C)c(Cl)c(=O)oc2c1	-22.2	6.7	-18.7	16.3	13.8	-1.2	.	.	.	.
Cc1cccc(C(C(=O)NC2CCCCC2)N(Cc2cccnc2)C(=O)c2csnn2)c1 (stereo not drawn)	-43.6	-3.2	-34.6	15.9	-1.9	-3.8	.	.	.	.
Oc1c(C(c2ccccc2)N2CCc3ccccc3C2)sc2ncnn12 (stereo not drawn)	-10.7	64.6*	0.0	5.1	-13.4	-9.7	60.8*	0.3	25.8	11.5
CCCCCc1nc2c(C#N)c(-c3ccc(Cl)cc3)ccn2n1	-8.1	-1.1	-2.1	16.0	16.5	-7.4	.	.	.	.
NC(N)=NN=C(c1ccc(F)cc1)c1ccc(C(F)(F)F)cc1	.	51.2*	.	.	-1.3	.	64.6*	31.5*	34.5	28.1*
CC(=O)c1c(C)[nH]c(C(=O)NCCc2cccc(C)c2)c1C	-17.4	51.7*	-10.6	9.3	-4.5	5.6	26.5	6.8	13.2	18.7
O=C(NCCN1CCOCC1)c1ccccc1N1C(=O)[C@@H]2Cc3c([nH]c4ccccc34)C(c3ccccc3)N2C1=O (stereo partly drawn)	-22.1	7.1	-14.0	1.3	37.7	5.7	.	.	.	.
COc1ccc(N(C(=O)CCl)C(C(=O)NCCc2ccccc2)c2cccs2)cc1Cl (stereo not drawn)	-11.1	40.1*	-8.9	21.7	28.3	4.7	33.5	-0.7	18.1	19.5
CN(CCc1ccccn1)C1CC(=O)N(c2ccc(Cl)cc2)C1=O (stereo not drawn)	-33.4	67.5*	-25.0	16.6	6.6	-3.3	17.1	-0.4	-3.3	1.2
CCN(CC(=O)NCc1ccc(Cl)cc1)S(=O)(=O)c1ccc(F)cc1	-26.6	-2.5	-8.3	14.0	-10.2	9.3	.	.	.	.
SMILES	OX1R antag-1	TAAR1 agonist	CHO parental Ca	OX1R antag-2	TAAR1 antag	GPR7 antag	TAAR1 ag confirm	Ga16 nonsel ag	TAAR1 desensitize	Ga16 antag count
COc1ccc(OCC(=O)NNC(=S)NC(=O)c2ccc(Br)o2)cc1	-8.2	55.3*	-7.8	-2.3	13.8	-5.0	34.1	17.6*	24.2	20.6
O=C(O)C1CCCCC1C(=O)NCCc1ccc(Cl)cc1 (stereo not drawn)	-19.7	70.2*	1.4	19.0	16.6	7.1	54.1*	0.0	6.7	5.3
CCOC(=O)C1=C(C(=O)OCC)C2N(Cc3ccc(C#N)cc3)c3ccccc3[C@@]23C[C@@H](C(=O)OC)N(S(=O)(=O)c2ccccc2)C3=N1 (stereo partly drawn)	.	1.6	.	.	-5.6	.	.	.	.	.
Cn1c2c(c(=O)n(C)c1=O)CN(CCc1ccccc1)CN2	-10.3	91.3*	-0.7	6.0	60.5*	0.4	73.7*	2.6	45.0	8.5
CCC1(c2ccccc2)NC(=O)N(CC(=O)Nc2ccccc2N2CCCCC2)C1=O (stereo not drawn)	-25.5	70.1*	-20.3	13.3	51.7*	-1.4	78.3*	44.9*	62.9*	29.8*
CN(C)Cc1csc(Nc2ccc(C(F)(F)F)cn2)n1	.	3.0	.	.	6.8	.	.	.	.	.
Cc1nnc(SCC(=O)NCCC2=CCCCC2)[nH]c1=O	-9.9	74.4*	-11.6	-1.6	69.1*	.	94.5*	9.6	87.6*	13.8
COc1ccccc1CCNC(=O)C(=O)NCC1OCCN1S(=O)(=O)c1ccc([N+](=O)[O-])cc1 (stereo not drawn)	-25.0	45.9*	-11.9	26.7	-21.4	0.4	72.5*	3.0	13.0	6.5
CCCOc1ccccc1OCC(=O)Nc1ccc(S(=O)(=O)N2CCCCC2)cc1	-21.2	0.6	23.8	6.9	42.2	.	.	.	.	.
Cc1ccc(S(=O)(=O)n2nc(OC(=O)c3ccccc3F)cc2N)cc1	-12.2	64.9*	2.1	1.1	17.3	1.4	73.4*	45.8*	29.6	10.5
COC(=O)C1=C(C)N(Cc2ccccc2C(F)(F)F)C(=NCc2ccc(OC)cc2)NC1CCc1ccccc1 (stereo not drawn)	.	14.8	.	.	1.8	.	.	.	.	.
C[C@H]1NS(=O)(=O)c2cccc(Cl)c2O[C@@H]1c1ccccc1	.	1.4	.	.	15.0	.	.	.	.	.
Cc1ccc(C(=O)O/N=C(\N)Cc2cccc3ccccc23)cc1	-20.7	56.5*	-21.2	7.1	40.5	5.4	51.6*	-1.1	11.2	-1.2
